Measured values as given in ChEMBL document CHEMBL4152217, “Quinonoid compounds via reactions of lawsone and 2-aminonaphthoquinone with α-bromonitroalkenes and nitroallylic acetates: Structural diversity by C-ring modification and cytotoxic evaluation against cancer cells” (Eur J Med Chem, 2018).

Columns and labels:
PC-3 = experiment: Cytotoxicity against human PC3 cells assessed as reduction in cell viability after 72 hrs by MTT assay; assay type: functional, cell-based; conditions: PC-3, 72 h
In short: (§1)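 MTT viability assay. Cancer lines grown in RPMI 1640 and L929 fibroblasts in DMEM, each with 10% FBS, 2 mM glutamine, penicillin/streptomycin, 37 °C, 5% CO2. PBMC were taken from healthy donors by density-gradient centrifugation, kept in RPMI with 20% FBS and stimulated with 2% phytohemagglutinin. Cells were exposed 72 h (0.01–27.32 µM). MTT 0.5 mg/mL for 3 h, absorbance read at 550 nm. IC50 with 95% CI from nonlinear regression; triplicate, ≥3 independent experiments.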

HCT-116 [1] = experiment: Cytotoxicity against human HCT116 cells assessed as reduction in cell viability after 72 hrs by MTT assay; assay type: functional, cell-based; conditions: HCT-116, 72 h; in short: as §1
HL-60 = experiment: Cytotoxicity against human HL60 cells assessed as reduction in cell viability after 72 hrs by MTT assay; assay type: functional, cell-based; conditions: HL-60, 72 h; in short: as §1
SF-295 = experiment: Cytotoxicity against human SF295 cells assessed as reduction in cell viability after 72 hrs by MTT assay; conditions: SF-295, 72 h
NCI-H460 = experiment: Cytotoxicity against human NCI-H460 cells assessed as reduction in cell viability after 72 hrs by MTT assay; conditions: NCI-H460, 72 h
L929 = experiment: Cytotoxicity against mouse L929 cells assessed as reduction in cell viability after 72 hrs by MTT assay; assay type: cell-based; conditions: L929, 72 h; in short: as §1
PBMC = experiment: Cytotoxicity against human PBMC cells assessed as reduction in cell viability after 72 hrs by MTT assay
[2] = Selectivity index, ratio of IC50 for human PBMC cells to IC50 for human NCI-H460 cells; assay type: toxicity; conditions: PBMC cells versus NCI-H460 cells
OVCAR-8 = experiment: Cytotoxicity against human OVCAR8 cells assessed as reduction in cell viability after 72 hrs by MTT assay; conditions: OVCAR-8, 72 h
MX1 = experiment: Cytotoxicity against human MX1 cells assessed as reduction in cell viability after 72 hrs by MTT assay; conditions: MX1, 72 h
Jurkat = experiment: Cytotoxicity against human Jurkat cell viability after 72 hrs by MTT assay
HCT-116 [3] = experiment: Induction in oxidative stress in human HCT116 cells assessed as increase in nitrite level after 24 hrs by Griess reagent based assay; assay type: functional, cell-based
In short: (§2)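 HCT-116 cells were treated 24 h. Culture supernatant was mixed 1:1 with Griess reagent (sulfanilamide/N-(1-naphthyl)ethylenediamine in H3PO4) for 10 min at room temperature, and absorbance read at 560 nm. Nitrate/nitrite was quantified against a NaNO2 standard curve (0.75–100 µM). Vehicle was the negative control and H2O2 10 µM the positive control; three independent experiments, mean ± S.E.M.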

HCT-116 [4] = experiment: Induction in oxidative stress in human HCT116 cells assessed as nitrite level at 5 uM after 24 hrs by Griess reagent based assay; assay type: functional; in short: as §2
HCT-116 [5] = experiment: Induction in oxidative stress in human HCT116 cells assessed as nitrite level at 10 uM after 24 hrs by Griess reagent based assay; assay type: functional; in short: as §2
HCT-116 [6] = experiment: Induction of DNA damage in human HCT116 cells assessed as DNA damage index at 5 uM after 24 hrs by ethidium bromide staing based flurescence microscopic analysis (8.3 +/- 0.88); assay type: functional
HCT-116 [7] = experiment: Induction of DNA damage in human HCT116 cells assessed as DNA damage index at 10 uM after 24 hrs by ethidium bromide staing based flurescence microscopic analysis (8.3 +/- 0.88); assay type: functional

Row | Compound | IC50 (PC-3) | IC50 (HCT-116 [1]) | IC50 (HL-60) | IC50 (SF-295) | IC50 (NCI-H460) | IC50 (L929) | IC50 (PBMC) | selectivity ratio [2] | IC50 (OVCAR-8) | IC50 (MX1) | IC50 (Jurkat) | Activity (HCT-116 [3]) | Activity (HCT-116 [4]) | Activity (HCT-116 [5]) | Activity_index (HCT-116 [6]) | Activity_index (HCT-116 [7])
1 | COc1ccc(-n2cc(-c3ccc(Cl)cc3)c3c2C(=O)c2ccccc2C3=O)cc1 | 8.66 µM | 8.88 µM | 3.15 µM | 4.28 µM | 3.81 µM | > 12.1 µM | > 12.1 µM | > 3.1 | – | – | – | – | – | – | – | –
2 | O=C1c2ccccc2C(=O)c2c(-c3cccs3)coc21 | 4.85 µM | 5.17 µM | 3.28 µM | 4.96 µM | 5.67 µM | > 17.9 µM | > 17.9 µM | – | 5.39 µM | 4.92 µM | 4.21 µM | – | – | – | – | –
3 | O=C1c2ccccc2C(=O)c2c(-c3ccccc3[N+](=O)[O-])coc21 | 1.59 µM | 1.28 µM | 1.66 µM | 2.94 µM | 2.53 µM | > 15.7 µM | > 15.7 µM | – | 2.25 µM | 2.85 µM | 1.47 µM | – | – | – | – | –
4 | COc1ccc(-c2coc3c2C(=O)c2ccccc2C3=O)cc1OC | 3.89 µM | 5.2 µM | 3.41 µM | 3.74 µM | 4.07 µM | > 15 µM | > 15 µM | – | 4.69 µM | 5.05 µM | 3.71 µM | – | – | – | – | –
5 | O=C1c2ccccc2C(=O)c2c(-c3cccc4c3OCO4)coc21 | 2.54 µM | 2.76 µM | 2.23 µM | 3.71 µM | 3.61 µM | > 15.7 µM | > 15.7 µM | – | 3.08 µM | 2.92 µM | 2.04 µM | Dose-dependent effect | 5.33 µM | 8.33 µM | 42.88 | 82.77
6 | COc1ccc(-c2coc3c2C(=O)c2ccccc2C3=O)cc1 | 4.96 µM | 5.78 µM | 4.31 µM | 4.99 µM | 6.34 µM | > 16.4 µM | > 16.4 µM | – | 6.01 µM | 5.59 µM | 3.81 µM | – | – | – | – | –
7 | O=C1c2ccccc2C(=O)c2c(-c3ccc(Br)cc3)coc21 | 2.61 µM | 5.39 µM | 2.64 µM | 3.49 µM | 4.88 µM | > 14.2 µM | > 14.2 µM | – | 2.98 µM | 3.23 µM | 2.78 µM | – | – | – | – | –
